Experimental data: ChEMBL document CHEMBL3792365, “Dioxol and dihydrodioxin analogs of 2- and 3-phenylacetonitriles as potent anti-cancer agents with nanomolar activity against a variety of human cancer cells” (2016)

Assays:
Type in all cases: functional
[1] = Growth inhibition of human LOXIMVI cells after 48 hrs by sulforhodamine B assay; details: LOX IMVI
In short: (§1)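 Five-dose testing against a 60-line human tumor cell panel. GI50 is the drug concentration giving a 50% reduction in net protein increase relative to untreated control cells.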

[2] = Growth inhibition of human RPMI8226 cells after 48 hrs by sulforhodamine B assay; details: RPMI-8226, 48 h
In short: (§2)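 Five-dose concentration series run across a panel of 60 human tumour cell lines. GI50 is taken as the drug concentration giving a 50% reduction in net protein increase relative to untreated control cells.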

MDA-MB-435 = assay: Growth inhibition of human MDA-MB-435 cells after 48 hrs by sulforhodamine B assay; details: MDA-MB-435, 48 h; in short: as §1
[3] = Growth inhibition of human UACC62 cells at 10 uM after 48 hrs by sulforhodamine B assay; details: UACC-62, 48 h, values are per cent of control
CCRF-CEM [4] = assay: Growth inhibition of human CCRF-CEM cells at 10 uM after 48 hrs by sulforhodamine B assay; details: values are per cent of control
MCF7 [5] = assay: Growth inhibition of human MCF7 cells at 10 uM after 48 hrs by sulforhodamine B assay; details: MCF7, 48 h, values are per cent of control
[6] = Growth inhibition of human OVCAR3 cells after 48 hrs by sulforhodamine B assay; details: OVCAR-3, 48 h; in short: as §2
[7] = Growth inhibition of human HL-60(TB) cells at 10 uM after 48 hrs by sulforhodamine B assay; details: HL-60, 48 h, values are per cent of control
[8] = Growth inhibition of human IGROV1 cells at 10 uM after 48 hrs by sulforhodamine B assay; details: IGROV-1, 48 h, values are per cent of control
[9] = Growth inhibition of human MOLT4 cells after 48 hrs by sulforhodamine B assay; details: MOLT-4, 48 h; in short: as §2
[10] = Growth inhibition of human RPMI8226 cells at 10 uM after 48 hrs by sulforhodamine B assay; details: RPMI-8226, 48 h, values are per cent of control
A549 = assay: Growth inhibition of human A549/ATCC cells after 48 hrs by sulforhodamine B assay; details: A549, 48 h; in short: as §1
[11] = Growth inhibition of human OVCAR3 cells at 10 uM after 48 hrs by sulforhodamine B assay; details: OVCAR-3, 48 h, values are per cent of control
A498 = assay: Growth inhibition of human A498 cells after 48 hrs by sulforhodamine B assay; details: A498, 48 h; in short: as §1
SK-MEL-5 = assay: Growth inhibition of human SK-MEL-5 cells after 48 hrs by sulforhodamine B assay; details: SK-MEL-5, 48 h; in short: as §2
[12] = Growth inhibition of human HCC2998 cells at 10 uM after 48 hrs by sulforhodamine B assay; details: HCC 2998, 48 h, values are per cent of control
SR [13] = assay: Growth inhibition of human SR cells at 10 uM after 48 hrs by sulforhodamine B assay; details: values are per cent of control
NCI-H23 [14] = assay: Growth inhibition of human NCI-H23 cells at 10 uM after 48 hrs by sulforhodamine B assay; details: NCI-H23, 48 h, values are per cent of control
Malme-3M = assay: Growth inhibition of human MALME-3M cells at 10 uM after 48 hrs by sulforhodamine B assay; details: values are per cent of control
[15] = Growth inhibition of human UACC257 cells at 10 uM after 48 hrs by sulforhodamine B assay; details: UACC-257, 48 h, values are per cent of control
[16] = Growth inhibition of human IGROV1 cells after 48 hrs by sulforhodamine B assay; details: IGROV-1, 48 h; in short: as §1
NCI-H522 [17] = assay: Growth inhibition of human NCI-H522 cells after 48 hrs by sulforhodamine B assay; details: NCI-H522, 48 h; in short: as §2
CCRF-CEM [18] = assay: Growth inhibition of human CCRF-CEM cells after 48 hrs by sulforhodamine B assay; in short: as §1
786-0 = assay: Growth inhibition of human 786-0 cells after 48 hrs by sulforhodamine B assay; details: 786-0, 48 h; in short: as §1
[19] = Growth inhibition of human SW620 cells after 48 hrs by sulforhodamine B assay; details: SW-620, 48 h; in short: as §2
MDA-MB-231 = assay: Growth inhibition of human MDA-MB-231 cells after 48 hrs by sulforhodamine B assay; details: MDA-MB-231, 48 h; in short: as §1
[20] = Growth inhibition of human PC3 cells at 10 uM after 48 hrs by sulforhodamine B assay; details: PC-3, 48 h, values are per cent of control
KM12 = assay: Growth inhibition of human KM12 cells after 48 hrs by sulforhodamine B assay; details: KM12, 48 h; in short: as §1
[21] = Growth inhibition of human UO31 cells after 48 hrs by sulforhodamine B assay; details: UO-31, 48 h
In short: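 Five-dose testing across the 60-line human tumour cell panel. GI50 is the drug concentration that gives a 50% reduction in net protein increase relative to control cells.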

NCI-H522 [22] = assay: Growth inhibition of human NCI-H522 cells at 10 uM after 48 hrs by sulforhodamine B assay; details: NCI-H522, 48 h, values are per cent of control
[23] = Growth inhibition of human Hs 578T cells at 10 uM after 48 hrs by sulforhodamine B assay; details: values are per cent of control
NCI-H23 [24] = assay: Growth inhibition of human NCI-H23 cells after 48 hrs by sulforhodamine B assay; details: NCI-H23, 48 h; in short: as §2
[25] = Growth inhibition of human HCT15 cells at 10 uM after 48 hrs by sulforhodamine B assay; details: HCT-15, 48 h, values are per cent of control
[26] = Growth inhibition of human HCT116 cells after 48 hrs by sulforhodamine B assay; details: HCT-116, 48 h; in short: as §1
[27] = Growth inhibition of human MOLT4 cells at 10 uM after 48 hrs by sulforhodamine B assay; details: MOLT-4, 48 h, values are per cent of control
MDA-MB-468 = assay: Growth inhibition of human MDA-MB-468 cells after 48 hrs by sulforhodamine B assay; details: MDA-MB-468, 48 h; in short: as §1
[28] = Growth inhibition of human PC3 cells after 48 hrs by sulforhodamine B assay; details: PC-3, 48 h; in short: as §2
MCF7 [29] = assay: Growth inhibition of human MCF7 cells after 48 hrs by sulforhodamine B assay; details: MCF7, 48 h; in short: as §1
[30] = Growth inhibition of human SNB19 cells after 48 hrs by sulforhodamine B assay; details: SNB-19, 48 h; in short: as §2
[31] = Growth inhibition of human Hs 578T cells after 48 hrs by sulforhodamine B assay; in short: as §1
T47D = assay: Growth inhibition of human T47D cells at 10 uM after 48 hrs by sulforhodamine B assay; details: values are per cent of control
SR [32] = assay: Growth inhibition of human SR cells after 48 hrs by sulforhodamine B assay; in short: as §2
M14 = assay: Growth inhibition of human M14 cells after 48 hrs by sulforhodamine B assay; details: M14, 48 h; in short: as §1
ACHN = assay: Growth inhibition of human ACHN cells after 48 hrs by sulforhodamine B assay; in short: as §1

Compound: COc1ccc(/C=C(\C#N)c2ccc3c(c2)OCO3)c2ccccc12
- GI50 [1]: 3960 nM
- GI50 [2]: 3850 nM
- GI50 (MDA-MB-435): 310 nM
- growth, % of control at 10 µM [3]: 25.1%
- growth, % of control at 10 µM (CCRF-CEM [4]): 21.6%
- growth, % of control at 10 µM (MCF7 [5]): 12.1%
- GI50 [6]: 3040 nM
- growth, % of control at 10 µM [7]: 7.8%
- growth, % of control at 10 µM [8]: 36.3%
- GI50 [9]: 3710 nM
- growth, % of control at 10 µM [10]: 5.3%
- GI50 (A549): 2650 nM
- growth, % of control at 10 µM [11]: -21.2%
- GI50 (A498): 410 nM
- GI50 (SK-MEL-5): 1520 nM
- growth, % of control at 10 µM [12]: 45.7%
- growth, % of control at 10 µM (SR [13]): 18.4%
- growth, % of control at 10 µM (NCI-H23 [14]): 49.9%
- growth, % of control at 10 µM (Malme-3M): 37.9%
- growth, % of control at 10 µM [15]: 41%
- GI50 [16]: 4070 nM
- GI50 (NCI-H522 [17]): 2370 nM
- GI50 (CCRF-CEM [18]): 1910 nM
- GI50 (786-0): 4380 nM
- GI50 [19]: 720 nM
- GI50 (MDA-MB-231): 2430 nM
- growth, % of control at 10 µM [20]: 36.1%
- GI50 (KM12): 2390 nM
- GI50 [21]: 6240 nM
- growth, % of control at 10 µM (NCI-H522 [22]): 1.4%
- growth, % of control at 10 µM [23]: -14.1%
- GI50 (NCI-H23 [24]): 5090 nM
- growth, % of control at 10 µM [25]: 21.4%
- GI50 [26]: 2410 nM
- growth, % of control at 10 µM [27]: 26.8%
- GI50 (MDA-MB-468): 510 nM
- GI50 [28]: 3040 nM
- GI50 (MCF7 [29]): 610 nM
- GI50 [30]: 4240 nM
- GI50 [31]: 2630 nM
- growth, % of control at 10 µM (T47D): 38.2%
- GI50 (SR [32]): 5440 nM
- GI50 (M14): 1680 nM
- GI50 (ACHN): 4240 nM

Compound: COc1ccc(/C=C(\C#N)c2ccc3c(c2)OCO3)c(OC)c1
- GI50 [1]: 5330 nM
- GI50 [2]: 3230 nM
- GI50 (MDA-MB-435): 300 nM
- growth, % of control at 10 µM [3]: 39.7%
- growth, % of control at 10 µM (CCRF-CEM [4]): 27%
- GI50 [6]: 3100 nM
- growth, % of control at 10 µM [7]: 7.1%
- growth, % of control at 10 µM [8]: 45.1%
- GI50 [9]: 2810 nM
- growth, % of control at 10 µM [10]: 58.1%
- GI50 (A549): 2650 nM
- growth, % of control at 10 µM [11]: 15.3%
- GI50 (A498): 1330 nM
- GI50 (SK-MEL-5): 2580 nM
- growth, % of control at 10 µM [12]: 60.5%
- growth, % of control at 10 µM (SR [13]): 15.5%
- growth, % of control at 10 µM (NCI-H23 [14]): 59.1%
- growth, % of control at 10 µM (Malme-3M): 49.3%
- growth, % of control at 10 µM [15]: 44.7%
- GI50 [16]: 8800 nM
- GI50 (NCI-H522 [17]): 2580 nM
- GI50 (CCRF-CEM [18]): 1560 nM
- GI50 (786-0): 4930 nM
- GI50 [19]: 1230 nM
- GI50 (MDA-MB-231): 3360 nM
- growth, % of control at 10 µM [20]: 47%
- GI50 (KM12): 2250 nM
- GI50 [21]: 6660 nM
- growth, % of control at 10 µM (NCI-H522 [22]): 43.3%
- growth, % of control at 10 µM [23]: 43.8%
- GI50 (NCI-H23 [24]): 6330 nM
- growth, % of control at 10 µM [25]: 24.4%
- GI50 [26]: 2680 nM
- growth, % of control at 10 µM [27]: 22.7%
- GI50 (MDA-MB-468): 690 nM
- GI50 [28]: 3030 nM
- GI50 (MCF7 [29]): 850 nM
- GI50 [30]: 6950 nM
- GI50 [31]: 3620 nM
- growth, % of control at 10 µM (T47D): 43.5%
- GI50 (SR [32]): 530 nM
- GI50 (M14): 1320 nM
- GI50 (ACHN): 4920 nM
